# Source: PubChem BioAssay (several laboratories)
# GalR3 antagonist: blocks the human galanin receptor 3. O60755. 360,000 compounds, 0.44% hits. HEK293 GalR3-CNG cAMP membrane potential fluorescence; galR3 body fused to GalR1 C-terminus. inhibition, % at 3 µM;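 active = inhibition above the screen-wide average plus 3 SD, cut at about 13% in these data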;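 also: forskolin and galanin both at EC90 stimulate the cells; cAMP rise reported by CNG channel membrane potential dye signal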
# Gli-Sufu block: antagonists of Gli-Sufu signaling; Sufu-KO-LIGHT fibroblasts, Gli luciferase reporter luminescence; inhibition, % at 5 µM; 340,000 compounds, 0.74% hits;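 active = inhibition above about 55%, limit read from the data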
# 697 NFkB inh: lowers PMA/ionomycin-induced NF-kB signal in 697 B cells | 697 B-cell NF-kB luciferase reporter, 16 h | inhibition, % at 4 µM | 330,000 compounds, 0.33% hits; in the data active = inhibition above about 35%
# NR2E3 ag-1: agonists of human nuclear receptor NR2E3; Q9Y5X4; GST-NR2E3/biotin-RetCOR TR-FRET, 1536-well; inhibition of corepressor binding, % at 4.78 µM; 320,000 compounds, 0.12% hits; AID 2300;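 active = percent inhibition above the cutoff of mean plus 3 SD of all tested compounds, set per screening campaign, cut at about 20% in these data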
# Target sequence (Q9Y5X4 whole entry, looked up): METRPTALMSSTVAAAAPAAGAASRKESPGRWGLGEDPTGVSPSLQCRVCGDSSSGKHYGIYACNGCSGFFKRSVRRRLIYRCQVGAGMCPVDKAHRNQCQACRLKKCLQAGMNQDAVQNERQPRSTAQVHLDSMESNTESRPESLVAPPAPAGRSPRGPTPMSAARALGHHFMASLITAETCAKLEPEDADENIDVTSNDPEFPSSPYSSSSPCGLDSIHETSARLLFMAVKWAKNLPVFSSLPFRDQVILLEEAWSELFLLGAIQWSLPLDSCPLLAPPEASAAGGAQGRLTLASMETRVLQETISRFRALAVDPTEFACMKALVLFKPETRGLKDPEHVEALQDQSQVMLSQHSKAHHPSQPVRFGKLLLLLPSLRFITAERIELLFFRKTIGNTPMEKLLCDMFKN
#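 Material: NR2E3–RetCOR corepressor complex / Amount: 1.35 nM GST-NR2E3 / Medium: Tris pH 7.5 / Compound: single nominal compound dose of 4.8 µM / Incubation: 5 h at 4 °C / Technique: TR-FRET, Eu(K)-anti-GST donor, streptavidin-D2 acceptor, ex 340, em 617/671 nm / Read-out basis: percent loss of FRET ratio relative to control wells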
# Jurkat NFkB inh: inhibitors of the PMA/ionomycin-induced NF-kB reporter in Jurkat cells | inhibition, % at 4 µM | PMA/ionomycin-induced NF-kB luciferase reporter, luminescence | 330,000 compounds, 0.53% hits; in the data active = inhibition above about 50%
# NR2E3 ag-2: activates human NR2E3 receptor. CHO-S Gal4-NCOR/VP16-NR2E3 two-hybrid, luciferase. inhibition of corepressor binding, % at 3.98 µM. 360,000 compounds, 0.35% hits. AID 602229;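 active = inhibition above the mean of all tested compounds plus 3 SD, cut at about 70% in these data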;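 also: higher means lower luciferase signal from less NR2E3 corepressor binding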
# Jurkat NFkB conf: lowers PMA/ionomycin-induced NF-kB signal in Jurkat cells. Jurkat NF-kB luciferase, 16 h. 2,700 compounds, 27% hits. shares compounds with Jurkat NFkB inh. AID 435020. inhibition, % at 4 µM;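 active = inhibition reaching about 45% at 4 µM in either replicate, limit read from the data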
# A number is an active result; – = inactive; · = no result shown. Shown are actives, neighbours in structure and some others; about 1.8% of the full set was active somewhere.
SMILES,GalR3 antagonist,Gli-Sufu block,697 NFkB inh,NR2E3 ag-1,Jurkat NFkB inh,NR2E3 ag-2,Jurkat NFkB conf
CCOC(=O)CSc1nc(-c2ccncc2)ccc1C#N,–,–,–,–,–,–,–
CCN1C(=O)C(=Cc2cccc(OC)c2Oc2ccc([N+](=O)[O-])cc2[N+](=O)[O-])SC1=S,–,–,–,–,68,–,–
Cc1ccccc1NC(=O)Nc1ccc2c(c1)CCC2,–,–,–,–,–,–,·
Cc1ccc(-n2cc(C(=O)c3ccc(F)cc3)nn2)cc1Cl,–,–,–,–,–,–,–
COc1ccc(C2=NN(C(C#N)c3ccc(OC)c(OC)c3)C(c3ccccc3)C2)cc1 (configuration not stated),–,–,–,–,–,–,–
O=C(COc1ccc2c(-c3ccccc3)cc(=O)oc2c1)Nc1cccnc1,–,–,–,–,50,–,48
CCOC(=O)[C@@H]1CSCCS(=O)(=O)N1C(=O)[C@H](Cc1ccccc1)NC(=O)OC(C)(C)C,–,·,·,·,·,·,·
COc1ccc(N(C(=O)c2cnccn2)C(C(=O)NC2CCCCC2)c2ccc(Cl)cc2)cc1 (configuration not stated),–,–,–,–,–,–,·
COc1ccccc1-c1nc(-c2ccc(Br)cc2)no1,–,–,–,–,–,–,·
COc1ccccc1-n1cnc2cc(NCc3cccs3)ccc21,–,–,–,–,51,–,–
O=C(COc1ccccc1)Nc1ccc(Cl)cn1,–,–,–,–,–,–,·
CC(C)CC(=O)Nc1ccc2nn(-c3ccccc3)nc2c1,–,–,–,–,–,–,–
COc1ccccc1NC(=O)c1ccc(-c2ccc(Br)cc2)o1,–,–,–,–,57,–,–
O=S1(=O)N[C@H](Cc2ccccc2)COc2cc(Br)ccc21,–,·,·,·,·,·,·
C=CCNc1cccc2c1S(=O)(=O)N[C@H](Cc1ccccc1)CO2,–,·,·,·,·,·,·
O=C(Nc1ccc(Cl)c(C(F)(F)F)c1)c1ccncc1,–,–,–,–,–,–,·
Fc1ccccc1/C=N/NC(=S)Nc1ccc(Cl)cc1Cl,–,–,–,–,53,–,–
C[C@H]1CN([C@@H](C)CO)C(=O)CCCn2nncc2CO[C@@H]1CN(C)Cc1ccc2cccnc2c1,–,·,·,·,·,·,·
CN(C)c1ccc(C(=O)OCC(=O)c2cccs2)cc1,–,–,–,–,–,–,–
COC(=O)c1[nH]c2c(c1C)C(=O)CC(c1cc(OC)c(OC)c(OC)c1)C2 (configuration not stated),–,–,–,–,–,–,·
Cc1ccc(N/C(N)=N/c2nc(C)cc(N3CCCCC3)n2)c(C)c1,–,85,–,–,89,–,–
COc1ccc(C(=O)COC(=O)CNC(=O)c2cccc(OC(F)F)c2)cc1,–,–,–,–,–,–,·
COCCNC(=S)N(C)[C@H]1C[C@H]2c3[nH]c4cccc(-c5ccccc5)c4c3CCN2C(=O)[C@H]1[C@H](C)O,–,·,·,·,·,·,·
COc1cccc(CNC(=O)[C@H]2CCCN2C(=O)[C@H]2CCCN2)c1,–,·,·,·,·,·,·
COC(=O)c1sc2nc3c(cc2c1N)CCCC3,–,–,–,–,–,–,–
Cc1cc(N2CCN(CC(C)(C)O)C[C@@H]2C)ccc1N1CCN(CC(C)(C)O)[C@H](C)C1,–,·,·,·,·,·,·
Cc1snc2sc(C(=O)c3ccc(Br)cc3)c(N)c12,–,–,–,–,–,–,·
C[C@@H]1CN([C@@H](C)CO)C(=O)CCCn2cc(nn2)CO[C@H]1CN(C)C(=O)Nc1cccc(F)c1,–,·,·,·,·,·,·
CCOc1ccc(OCc2cccc(C(=O)N3CCOCC3)c2)cc1,–,–,–,–,53,–,–
Oc1ccccc1-c1cc(-c2ccccc2)n[nH]1,–,–,–,·,–,–,–
